In ChEMBL document CHEMBL2390866, “Novel pyrimidoazepine analogs as serotonin 5-HT(2A) and 5-HT(2C) receptor ligands for the treatment of obesity” (Eur J Med Chem, 2013):

What was measured:
[1] = Ratio of drug level from brain to plasma in Sprague-Dawley rat at 10 mg/kg, po measured at 2 hrs; type: ADME, organism-based; set-up: dose 10 mg/kg, route oral; conditions: read-out: BPR
How it was run: (§1)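 Rats fasted 12 h, then dosed orally by gavage or by bolus tail-vein injection at 2 ml/kg. Compound given as a 5 mg/ml solution in N-methyl-2-pyrrolidone/Tween 80/water (1:2:7). Samples taken at various times (n = 5) and stored at −70 °C. Plasma deproteinized with acetonitrile containing carbamazepine internal standard, then quantified by LC-MS/MS.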

[2] = Plasma concentration in Sprague-Dawley rat at 10 mg/kg, iv measured at 2 hrs; type: ADME, organism-based; set-up: dose 10 mg/kg, route intravenous; how it was run: as §1
[3] = system: Mus musculus; assay: Antiobesity activity in B6.V/J ob/ob mouse assessed as change in kidney weight at 25 mg/kg, po bid measured after 14 days (reference value: 0.339 +/- 0.009 g); type: functional
[4] = system: Mus musculus; assay: Antiobesity activity in B6.V/J ob/ob mouse assessed as change in spleen weight at 25 mg/kg, po bid measured after 14 days (reference value: 0.097 +/- 0.052 g); type: functional
[5] = system: Mus musculus; assay: Antiobesity activity in B6.V/J ob/ob mouse assessed as […] at 25 mg/kg, ip measured after 12 hrs relative to vehicle-treated control; type: functional; conditions: route intraperitoneal
[6] = system: Mus musculus; assay: Antiobesity activity in B6.V/J ob/ob mouse assessed as inhibition of food intake at 25 mg/kg, ip measured up to 12 hrs relative to vehicle-treated control; type: functional; conditions: route intraperitoneal
How it was run: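 Male mice were acclimated 1 week at 23 ± 3 °C and 50 ± 20% humidity, then fasted 24 h. They were dosed once intraperitoneally with vehicle or compound: 50 mg/kg in C57BL/6, or 12.5, 25 or 50 mg/kg in B6.V-Lep^ob/J. Food intake was measured at 2, 6 and 12 h versus vehicle control.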

[7] = biological target: D(2) dopamine receptor (Homo sapiens, UniProt P14416); assay: Displacement of [3H]-methylspiperone from dopamine D2L receptor (unknown origin) after 60 mins
How it was run: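 Receptor membranes incubated at 27 °C, 60 min for D2L and 30 min for D3, with [3H]methylspiperone (0.2 nM for D2L, 0.25 nM for D3) and test compound at a range of concentrations. Buffer was 50 mM Tris-HCl pH 7.4, 10 mM MgCl2, 1 mM EDTA, 120 mM NaCl. Nonspecific binding defined with haloperidol (D2) or GR103691 (D3). IC50 obtained by nonlinear regression.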

D(2) dopamine receptor, sequence (P14416 whole entry): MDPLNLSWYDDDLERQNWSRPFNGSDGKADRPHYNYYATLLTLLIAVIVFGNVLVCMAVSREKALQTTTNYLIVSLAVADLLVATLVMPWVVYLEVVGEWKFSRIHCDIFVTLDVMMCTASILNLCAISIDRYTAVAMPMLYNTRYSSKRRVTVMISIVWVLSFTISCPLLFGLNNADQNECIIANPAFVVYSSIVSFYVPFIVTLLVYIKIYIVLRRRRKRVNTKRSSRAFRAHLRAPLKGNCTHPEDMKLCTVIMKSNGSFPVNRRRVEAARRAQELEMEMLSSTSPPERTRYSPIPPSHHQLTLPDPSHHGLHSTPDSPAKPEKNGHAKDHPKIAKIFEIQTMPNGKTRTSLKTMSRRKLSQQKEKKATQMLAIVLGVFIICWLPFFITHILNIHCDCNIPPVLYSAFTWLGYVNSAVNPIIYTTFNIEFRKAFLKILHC

For `Cl.Clc1cccc(Nc2nc(Cc3ccccc3)nc3c2CCNCC3)c1`, the Kp at 2 h [1] was 0.66, the concentration at 2 h [2] was 190 ng/mL and the Activity [3] was 0.329 g. It also gave an Activity [4] of 0.111 g, an inhibition in vivo at 25 mg/kg [5] of 51.1% and an inhibition in vivo at 25 mg/kg [6] of 77.8%. For the same compound, the IC50 [7] was 85.8 nM.
